This is an account of results in ChEMBL document CHEMBL1141335, “Epicoccamides B-D, glycosylated tetramic acid derivatives from an Epicoccum sp. associated with the tree fungus Pholiota squarrosa” (J Nat Prod, 2007).

Data set [1] in a line: Antiproliferative activity against mouse L929 cells. It is filed as cell-based.
Another data set deals with K562. Nature of the data set: Antiproliferative activity against human K562 cells. It is filed as functional.
The subject of the next data set is HeLa. The data set is described as follows: Cytotoxicity against human HeLa cells. The data set is classed as functional. As to conditions: for CC50: Homo sapiens, HeLa. An outline of the steps: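 HeLa Ohio cells grown 2 days to confluent monolayers, then growth medium replaced with nine 2-fold compound dilutions in test medium. Incubated 72 h at 37 °C, 5% CO2. Cells fixed, washed and stained, with OD read at 660 nm. Viability taken as % of six untreated controls. CC50 calculated from the mean dose–response curve of two assays.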

The subject of data set [2] is Remotididymella destructiva. The data set is described as follows: Induction of morphogenesis in Phoma destructiva at 1.7 mM. The data set is classed as functional, organism-based. Summed up: (§1)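 Phoma destructiva vegetative mycelium grown on malt agar plates (malt extract, glucose, yeast extract, (NH4)2SO4, pH 6.0), set up like an agar-well diffusion assay. 50 µL of purified metabolite placed in 9 mm agar wells. Plates incubated for three days, then scored visually for changes in pigment and aerial mycelium formation.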

Data set [3] relates to Remotididymella destructiva. The data set is described as follows: Induction of pigment formation in Phoma destructiva at 1.7 mM. The data set is classed as functional, organism-based. Summed up:
as §1

Active and inactive are the calls of the source. No cut-off for these calls is given here.

Regarding `CC(CCCCCCCCCCCCCCO[C@@H]1O[C@H](CO)[C@@H](O)[C@H](O)[C@@H]1O)C(=O)C1=C(O)N(C)C(C)C1=O` (stereo partly drawn), the GI50 in data set [1] is greater than 90 µM. For the same compound, the GI50 with K562 was greater than 90 µM. For the same compound, in the data set on HeLa, the CC10 was determined as 51.3 µM and the CC50 is greater than 90 µM.

`CC(=O)O[C@@H]1[C@H](O)[C@H](OCCCCCCCCCCCCCCC(C)C(=O)C2=C(O)N(C)C(C)C2=O)O[C@H](CO)[C@H]1O` (stereo partly drawn) gave a GI50 in data set [1] of 71.1 µM. Moreover, the concentration for 50% growth inhibition (GI50) with K562 is 52.7 µM. In the data set with HeLa, this compound showed a CC10 of 26.2 µM and a CC50 of 44.2 µM.

`CC(=O)OC[C@H]1O[C@@H](OCCCCCCCCCCCCCCC(C)C(=O)C2=C(O)N(C)C(C)C2=O)[C@@H](O)[C@@H](O)[C@@H]1O` (stereo partly drawn) [EPICOCCAMIDE C]: the values for the GI50 (in data set [1]; in the data set on K562) were 57.2 µM and 33.7 µM, respectively. This compound gave a CC10 in the data set with HeLa of 13.6 µM. The compound further yielded a CC50 in the data set with HeLa of 29 µM.

On to `CC(CCCCCCCCCCCCCCCCO[C@@H]1O[C@H](CO)[C@@H](O)[C@H](O)[C@@H]1O)C(=O)C1=C(O)N(C)C(C)C1=O` (stereo partly drawn) [EPICOCCAMIDE D], for which the GI50 in data set [1] is 50.5 µM; with K562, 33.3 µM. The compound also came in with a CC10 in the data set on HeLa of 11.6 µM. In the data set with HeLa, the CC50 is 17 µM. Further, the outcome in data set [2] and in data set [3] was Active.
